This is a sample that favours compounds with a hit; in the whole collection about 2.5% have one here.
AP complement: alternative pathway complement inhibition, orthogonal assay; Human serum alternative complement pathway, LPS-coated ELISA, C3 deposition; tested in compound mixtures; inhibition, % at 5 µM; actives 0.08% (n = 62,000);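 active = inhibition above 30% in each of the two pooled mixtures holding the compound, so the lower value exceeds 30%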;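 note: 0% = serum in Mg-EGTA without compound and 100% = EDTA serum blank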
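Assay system: human serum alternative complement pathway, C3 deposition on LPS-coated wells; Dosing: 5 µM per compound in ten-compound mixtures; Detection: Anti-C3 ELISA, OD 450 nm; Buffer or medium: Mg2+-EGTA GVB++ buffer containing human serum at 1:15 dilution; Timing: 1 h at 37 °C; Replication: two different pools per compound.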
JNK3 blocker: inhibitors of human JNK3 kinase; purified JNK3 kinase activity, HTS; AID 746; P53779; inhibition, % at 8 µM; actives 0.61% (n = 60,000); in the data active = inhibition above about 17%;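 note: 0% = DMSO and 100% = reference inhibitor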
HEK293 NFkB inh: lowers PMA/ionomycin-induced NF-kB signal in HEK293 cells | inhibition, % at 3 µM | actives 0.21% (n = 62,000) | HEK-293 NF-kB luciferase reporter, luminescence;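 active = inhibition above the mean of all tested compounds plus 3 SD, cut at about 40% in these data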;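 note: 0% = stimulated DMSO wells and 100% = 10 µM reference inhibitor 5653914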
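System – HEK-293 cells with stable firefly luciferase reporter driven by four HIV NF-kB elements · Doses – one dose, 3 µM · Schedule – 1 h compound pre-incubation, 16 h PMA/ionomycin at 37 °C · Technique – luminescence from luciferase substrate reagent · Measure – percent inhibition normalized per plate to DMSO and reference-inhibitor controls · Replicates – tested once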
Jurkat tox 60K: cytotoxicity toward Jurkat cells; Jurkat E6.1 viability, ATP luminescence, 48 h; inhibition, % at 4 µM; actives 1.2% (n = 56,000); AID 463;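 active = inhibition above the mean inhibition of all tested compounds plus 3 SD, cut at about 28% in these data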
Hsp90 block: displaces geldanamycin probe from tumor Hsp90; P07900; actives 0.35% (n = 64,000); NCI-N417 lysate Hsp90, Cy3B-geldanamycin FP displacement; AID 429; inhibition, % at 30 µM;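 active = inhibition above 50%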;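 note: 0% = tracer plus lysate wells and 100% = tracer alone without lysate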
Her2 expr inh: inhibitors of human Her2 kinase expression; P04626; SKBR-3 HER2 protein level, AlphaScreen, 18-24 h; hits give low values; HER2 level % of control, % at 10 µM; actives 0.69% (n = 65,000);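 active = HER2 level under 5% of the carrier-only control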;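 note: 100% = DMSO carrier and 0% = 500 nM PU-H71 HSP90 inhibitor; lower value means stronger loss of Her2 protein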
Target sequence (P04626 whole entry, looked up): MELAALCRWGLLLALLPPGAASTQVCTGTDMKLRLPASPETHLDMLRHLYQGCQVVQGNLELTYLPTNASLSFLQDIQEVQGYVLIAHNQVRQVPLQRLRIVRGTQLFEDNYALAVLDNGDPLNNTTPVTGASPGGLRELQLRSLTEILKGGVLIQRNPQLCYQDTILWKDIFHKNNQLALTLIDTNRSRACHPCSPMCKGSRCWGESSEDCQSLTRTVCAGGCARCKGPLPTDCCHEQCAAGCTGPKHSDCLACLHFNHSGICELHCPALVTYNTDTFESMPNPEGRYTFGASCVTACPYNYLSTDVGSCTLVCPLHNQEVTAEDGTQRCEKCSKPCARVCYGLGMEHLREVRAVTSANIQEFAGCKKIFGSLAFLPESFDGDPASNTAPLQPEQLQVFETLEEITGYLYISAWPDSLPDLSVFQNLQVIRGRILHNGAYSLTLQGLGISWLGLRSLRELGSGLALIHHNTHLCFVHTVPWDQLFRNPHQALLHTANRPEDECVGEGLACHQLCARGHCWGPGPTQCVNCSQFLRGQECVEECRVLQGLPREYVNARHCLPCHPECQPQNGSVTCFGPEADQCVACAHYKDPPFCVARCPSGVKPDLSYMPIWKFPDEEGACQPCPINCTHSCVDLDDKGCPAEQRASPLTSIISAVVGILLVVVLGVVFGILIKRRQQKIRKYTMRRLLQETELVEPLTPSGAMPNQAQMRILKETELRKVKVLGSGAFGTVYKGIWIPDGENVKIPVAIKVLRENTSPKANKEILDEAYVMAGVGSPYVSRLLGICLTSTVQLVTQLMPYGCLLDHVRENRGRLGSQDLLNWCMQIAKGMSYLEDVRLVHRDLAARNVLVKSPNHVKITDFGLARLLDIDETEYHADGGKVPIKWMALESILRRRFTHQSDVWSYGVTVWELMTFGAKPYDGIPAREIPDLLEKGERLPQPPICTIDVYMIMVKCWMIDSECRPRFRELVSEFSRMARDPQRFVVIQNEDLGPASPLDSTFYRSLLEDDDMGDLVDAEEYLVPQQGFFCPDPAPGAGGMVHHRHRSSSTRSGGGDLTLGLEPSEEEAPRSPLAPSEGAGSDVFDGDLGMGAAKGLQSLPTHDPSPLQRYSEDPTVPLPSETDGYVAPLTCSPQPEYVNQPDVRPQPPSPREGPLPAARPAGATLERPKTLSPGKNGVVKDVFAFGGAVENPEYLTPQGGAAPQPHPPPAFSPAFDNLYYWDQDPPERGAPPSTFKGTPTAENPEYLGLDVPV
The depositor's hits bear a star; . = no result shown.

SMILES	AP complement	JNK3 blocker	HEK293 NFkB inh	Jurkat tox 60K	Hsp90 block	Her2 expr inh
CCOc1ccc(CCNC(=O)Cn2c(-c3nonc3N)nc3ccccc32)cc1OCC	6	-3	18	9	-5	95
CCOc1ccc(Cl)cc1S(=O)(=O)n1cnc2ccccc21	10	-7	11	51*	0	74
Cc1onc(-c2ccccc2Cl)c1C(=O)N1CCN(c2cccc(Cl)c2)CC1	21	-1	29	61*	-5	59
CCCc1cc(C(=O)Cc2ccc(F)cc2)c(O)cc1O	.	2	.	.	5	-12*
CC(=O)c1c(C)[nH]c(C(=O)OCn2nnc3ccccc3c2=O)c1C	3	18*	7	6	-1	99
CCc1nnc(NC(=O)CSc2nnc(-c3ccccc3O)n2-c2ccc(C)cc2C)s1	-5	0	16	80*	-2	86
CCOC(=O)c1nnn(-c2nonc2N)c1-c1ccc(OC)cc1	22	0	6	4	0	81
CCOC(=O)Cc1csc(NC(=O)COc2ccc(N(C)S(=O)(=O)c3cccs3)cc2)n1	1	.	12	.	.	62
c1cnc(N2CCN(c3ncnc4c3oc3ccccc34)CC2)nc1	22	-3	7	1	-4	73
Cn1c(Cc2cccs2)nnc1SC/C=C/c1ccccc1	25	-4	10	-3	1	85
CCOC(=O)c1[nH]c(C)c(C(=O)c2cc(F)ccc2F)c1C	-5	5	42*	88*	-2	73
CC1=C(C(=O)OC2CCCCCCC2)C(c2ccc(O)cc2)NC(=O)N1 (stereo unspecified)	17	22*	22	11	-2	106
CCCn1c(CN(C)Cc2ccccc2)nc2c1c(=O)n(C)c(=O)n2C	.	.	22	.	.	82
CCCN1CCN(c2ncnc3c2nnn3Cc2ccccc2)CC1	19	5	7	63*	1	91
COc1ccccc1C1C=C(c2ccc(C)cc2)Nc2nnnn21 (stereo unspecified)	9	-11	-2	36*	-1	62
CC(=O)Nc1ccccc1N(C)S(=O)(=O)c1ccc(C)cc1	6	0	18	45*	-4	107
CCOc1ccc(-n2cc(C(=O)Nc3cccc(C)n3)c3cc(OC)c(OC)cc3c2=O)cc1	-2	0	21	-4	-7	97
Clc1ccc(-c2nnc(-c3ccccc3)o2)c(Cl)c1	0	-2	-28	1	2	-26*
CCOc1cc(C)c(Cl)cc1S(=O)(=O)n1cnc2ccccc21	11	-5	13	3	0	98
O=C1CC(c2ccc3c(c2)OCO3)C2=C(CCCC2=O)N1 (stereo unspecified)	5	1	2	-5	-3	84
COc1ccc(-c2nc3cc(NC(=O)Cc4ccc(OC)c(OC)c4)ccc3o2)cc1	1	5	8	73*	-3	106
O=C(COC(=O)C1c2ccccc2Oc2ccccc21)Nc1ccc2c(c1)OCO2	21	-3	24	0	5	103
N#CCCCSc1nnnn1-c1cccc(Cl)c1	-1	-2	6	-8	-2	101
COc1ccc(CCNc2ncnc3c2oc2ccccc23)cc1OC	13	2	37	84*	-4	57
COc1ccc(OC)c(C(=O)c2coc3ccc(O)cc23)c1	21	18*	9	-8	-2	68
SMILES	AP complement	JNK3 blocker	HEK293 NFkB inh	Jurkat tox 60K	Hsp90 block	Her2 expr inh
CCCn1c(NC(=O)c2ccco2)nc2ccccc21	23	4	3	5	-2	0.7*
CCN(CC)c1ccc(-c2nn3c(-c4ccccc4OC)nnc3s2)cc1	14	5	58*	99*	-1	25
O=C1c2cccnc2C(=O)N1Cc1ccc(F)cc1	-17	1	15	-5	-2	110
C=C/C(C)=C/[C@@]1(C)SC(=O)C(C)=C1O	.	.	.	.	-2	.
CC(=O)c1cccc(NC(=O)CSc2nnc(-c3ccc(S(=O)(=O)N4CCCC4)cc3)o2)c1	.	5	9	2	61*	109
O=C1C(SCCO)=C(SCCO)C(=O)c2ccccc21	.	.	.	.	89*	.
CCOCCCN(C(=O)Nc1ccc(CC)cc1)C1CCN(C(C)=O)CC1	3	0	14	2	-3	85
O=C(Nc1ccn(-c2ccccc2)n1)c1ccc(S(=O)(=O)N2CCCCCC2)cc1	29	-3	15	34*	-3	119
COc1cc(CC(=O)Nc2ncc(C)s2)cc(OC)c1OC	2	42*	13	6	2	80
CC(C)(NCc1ccccc1Cl)C(=O)O	19	2	10	-1	-2	88
COc1ccccc1C(=O)N1CCN(c2cccc(Cl)c2)CC1	15	.	40*	.	.	41
COCCCN1C(=O)C(O)=C(C(C)=O)C1c1cccc(F)c1 (stereo unspecified)	20	-2	10	7	0	-16*
CCOC(=O)c1[nH]c2ccc(F)cc2c1NC(=O)CN1CCc2cc(OC)c(OC)cc2C1	35*	3	4	3	-6	52
Cc1ccccc1-n1ncc2c(SCC(=O)NCc3cccs3)ncnc21	1	-1	10	40*	-2	58
COc1cccc(C(=O)c2sc(NC(C)C)nc2N)c1	.	17*	.	.	-4	25
CCCN(CCC)CCc1cccc2c1CC(=O)N2	.	.	.	.	-2	.
CC(NC(=O)OCc1ccccc1)C(=O)N1CC(O)CC1C(=O)O (stereo unspecified)	7	-5	4	4	-3	80
COC(=O)c1c(-c2cc(OC)c(OC)c(OC)c2)c2ccc(OCc3ccccn3)cc2c(=O)n1-c1ccc(N)cc1	.	.	.	.	0	.
c1ccc2c3c([nH]c2c1)-c1[nH]ncc1CC3	3	54*	4	3	1	74
COc1ccc(NC(=O)C2C(=O)N(C)C3(C)CC2c2ccccc2O3)cc1 (stereo unspecified)	5	-1	5	5	-2	109
O=C(O)c1cc2cc(Cc3cccnc3)ccc2o1	.	.	.	.	-4	.
NC(N)=NCCCCN=C(N)N	.	.	.	.	1	.
